Mdm2 ligase inh = blocks human Mdm2 ubiquitin ligase activity. Q00987. hit rate 0.11% among 210,000. cell-based MDM2 ubiquitination luciferase reporter, 2 h; 0 = plate control, 100 = twice control, blank-subtracted. signal enhancement, % at 5 µM;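 active = signal enhancement of 30% or more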;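 note: luminescence tracks abundance of the self-degrading MDM2-luciferase fusion protein; higher signal means inhibition of MDM2 E3 ligase activity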
Target sequence (Q00987 whole entry, looked up, the tested form may be a part): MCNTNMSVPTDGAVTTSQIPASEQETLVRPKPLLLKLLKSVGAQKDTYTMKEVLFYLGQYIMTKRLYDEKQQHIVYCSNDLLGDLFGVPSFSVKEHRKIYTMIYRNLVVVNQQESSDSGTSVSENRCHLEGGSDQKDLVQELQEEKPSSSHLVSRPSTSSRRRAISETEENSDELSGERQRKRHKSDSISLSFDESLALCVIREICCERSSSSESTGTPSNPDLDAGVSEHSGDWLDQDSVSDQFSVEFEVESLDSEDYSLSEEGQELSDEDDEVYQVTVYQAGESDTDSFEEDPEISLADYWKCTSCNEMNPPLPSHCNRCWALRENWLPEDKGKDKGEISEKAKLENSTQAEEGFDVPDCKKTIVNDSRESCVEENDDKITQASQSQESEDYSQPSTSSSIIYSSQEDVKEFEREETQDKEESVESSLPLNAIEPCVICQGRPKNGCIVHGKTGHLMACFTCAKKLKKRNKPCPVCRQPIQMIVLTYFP
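Material: stable MDM2–luciferase fusion reporter cells / Quantity: 2000 cells/well / Dosing: single 5 µM compound dose, 0.2% final DMSO / Buffer or medium: DMEM / Schedule: 4 h cell settling then 2 h compound exposure, 37 °C / Detection: luminescence with SteadyLite reagent, 15 min at room temperature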
STAT1 activator = increases IFN-gamma driven STAT1 reporter signal; NIH 3T3 STAT1-luciferase reporter, luminescence; 100% = IFN-gamma alone, no compound; activation (% of control), % at 5.5 µM; hit rate 2.6% among 200,000; AID 932;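 active = activation above the screen-wide mean activation plus 3 SD, cut at about 130% in these data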;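 note: raw ratio to IFN-gamma control signal so 100% means no change and 0% no light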
PERK inhibitor = blocks human PERK kinase | AID 1416 | inhibition, % at 5.6 µM | CHO PERK-DD fusion, SEAP luminescence translation reporter | hit rate 0.17% among 220,000;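 active = inhibition above the mean inhibition of all tested compounds plus 3 SD, set separately per screening campaign, cut at about 2.9% in these data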;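 note: PERK kinase domain activated by AP20187 dimerizer at 100 nM; 0% = DMSO with dimerizer and 100% = rapamycin at 8.4 µM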
AHR activator = activators of human aryl hydrocarbon receptor. P35869. AHR-responsive luciferase reporter cells, luminescence. activation, % at 5 µM. hit rate 2.5% among 320,000. AID 2796; in the data active = activation above about 47%;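 note: 0% = vehicle wells and 100% = reference agonist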
NF-kB neuron act = compounds increasing NF-kB expression in human neuronal cells. NF-kB reporter expression; hits give high values. fold change at 12.5 µM. hit rate 1.6% among 190,000. AID 1239; in the data active = fold change above about 3.3
APP 5'UTR act = APP 5'UTR luciferase reporter activation; activation, % at 2 µM; AID 1276; SH-SY5Y APP 5'UTR luciferase reporter, luminescence; zero percent = DMSO vehicle wells; hit rate 1% among 190,000;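 active = activation above a set limit, based on mean plus 3 SD of controls, cut at about 140% in these data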
An asterisk follows results filed as active; x = not tested or not shown. The list is not random: actives were taken first. Their share in the collection is about 4.5%.

SMILES	Mdm2 ligase inh	STAT1 activator	PERK inhibitor	AHR activator	NF-kB neuron act	APP 5'UTR act
Cc1cc(C(=O)COC(=O)c2n[nH]c3ccccc23)c(C)n1CC1CCCO1 (stereo unspecified)	x	99	-1	3	1	168*
CN(C)S(=O)(=O)c1cccc(NC(=O)c2cncc(Br)c2)c1	-1	93	0	17	0.83	20
COCCN(CCOC)C(=O)c1ccc(CSc2nc3ccccc3s2)cc1	x	x	x	28	x	x
Cn1ncc([N+](=O)[O-])c1C(=O)N/N=C/c1c[nH]c2ccccc12	3	110	1	70*	1.1	5
NC(=O)c1ccc2c(c1)S(=O)(=O)c1ccccc1C2=O	-10	x	2	8	x	x
O=C(Cc1ccccc1)Nc1ccc(N2CCCC2)cc1	-13	114	-1	2	1.1	-3
Cc1ccc(S(=O)(=O)N2CCOCC2)cc1C(=O)OCC(=O)NC1CCCC1	x	x	x	0	x	x
O=C(c1ccccc1)c1ccc(N2CCOCC2)c(F)c1	-16	133*	-1	5	3	110
Cc1ccc(C(OCC(O)CNC(CO)C(O)c2ccc([N+](=O)[O-])cc2)c2ccccc2)cc1 (stereo unspecified)	x	x	x	-1	x	x
O=C(O)c1cccc(COc2cccc3ccccc23)c1	x	x	x	3	x	x
COc1cc(/C=N/O)ccc1OCc1ccc(C(=O)O)cc1	-6	13	2	-15	3.4*	-82
COc1ccccc1Nc1nnc(SCc2cc(=O)n3ccsc3n2)s1	-38	91	1	6	0.88	9
COc1ccc(CNC(=O)Cn2nnc3ccccc3c2=O)cc1	-5	x	1	4	x	x
O=C(CC1Nc2ccccc2NC1=O)NCc1cccnc1 (stereo unspecified)	-8	97	-1	49*	0.98	-13
COc1ccccc1Nc1nc(N)nc(CSc2ncccn2)n1	-7	104	0	8	1.4	3
O=C(CCc1ccccc1)Nc1ccc(S(=O)(=O)Nc2nccs2)cc1	x	x	x	8	x	x
CN(CC(=O)Nc1c(Cl)cccc1Cl)C(=O)Cc1cccs1	x	x	x	1	x	x
CCC(C)(C)NC(=O)C(c1cccnc1)N(C(=O)c1csnn1)c1ccc(C)cc1 (stereo unspecified)	-7	105	0	2	1.1	6
CNc1nc(C)c(C(=O)OCc2ccccc2)s1	-3	116	1	-5	5*	28
CCCSc1nnc2n(C)c(=O)c3c4c(sc3n12)CCC4	-23	95	-1	78*	0.92	-19
O=S(=O)(Nc1ccccc1Cl)c1cc(NC(=S)NCCN2CCOCC2)ccc1Cl	x	x	x	3	x	x
COc1cccc(C(=O)N/N=c2\sc3ccccc3n2C)c1	-1	106	-1	73*	0.94	-1
COC(=O)c1ccccc1-c1ccc(/C=N/NC(N)=O)o1	3	x	0	2	x	x
O=C(Nc1ccccc1)C1Cc2ccccc2CN1C(=O)c1ccco1 (stereo unspecified)	-6	130*	-1	18	0.97	117
O=C(NCCSc1ccccc1)c1ccc(CN2CCOCC2)cc1	-2	x	0	13	x	x
SMILES	Mdm2 ligase inh	STAT1 activator	PERK inhibitor	AHR activator	NF-kB neuron act	APP 5'UTR act
COc1ccc(-c2csc(Nc3ccc(S(N)(=O)=O)cc3)n2)cc1	4	104	0	-7	0.84	x
c1ccc(-c2nccc(-c3ccco3)n2)nc1	-29	103	3	-4	1.3	16
O=C(N/N=C/c1ccc(Br)s1)c1cccs1	-6	x	0	16	x	x
Cc1ccc(-n2c(C)cc(C(=O)COC(=O)c3c(C)noc3C)c2C)cc1	-15	129*	-2	-1	3.5*	72
O=C(CCc1ccccc1)NCCc1ccc(F)cc1	x	x	x	0	x	x
O=C1c2ccccc2NC(c2ccccc2)N1/N=C/c1ccccc1 (stereo unspecified)	-3	112	1	25	3.8*	128
CCc1ccc(C(=O)CN2C(=O)NC3(CCOc4ccccc43)C2=O)s1 (stereo unspecified)	x	x	x	3	x	x
O=C(CN1C(=O)NC2(CCCCCCC2)C1=O)Nc1ccc(Cl)cc1	x	x	x	0	x	x
CC1(C)CC(=O)c2sc(NC(=O)c3cccs3)nc2C1	-45	103	1	1	3.4*	118
Cn1nnc2cc(C(=O)Nc3ccccc3)ccc21	-5	130*	0	-7	1.8	28
COc1ccccc1NC(=O)O/N=C(\N)c1ccccc1	x	x	0	6	x	x
O=C1C=C(Nc2ccccc2C(=O)O)c2ccccc2C1=O	x	x	0	52*	x	x
C/C(=N/Nc1nc(C)cc(-c2ccccc2)n1)c1ccco1	2	106	0	43	1.3	36
Nc1nnc(SCc2ccc(Cl)cc2)s1	x	112	0	1	1.7	12
O=C(Nc1cccc(F)c1)/C(=C\c1ccco1)NC(=O)c1ccco1	x	x	x	25	x	x
COc1cc(-c2nc3n(n2)C(c2ccc(F)cc2)C2=C(CCCC2=O)N3)cc(OC)c1OC (stereo unspecified)	-7	87	-1	82*	0.77	-4
CCN(CC)C(=O)c1sc(NC(=O)c2cccc([N+](=O)[O-])c2)c(C#N)c1C	2	94	1	-1	0.87	-7
CN(C)c1ccc(NC(=O)Nc2csc3ccccc23)cc1	-7	x	0	72*	x	x
O=C(CSc1ccc(S(=O)(=O)N2CCCCC2)cn1)Nc1ccccc1Br	x	x	x	2	x	x
CCc1nc(Nc2ccncc2)c2oc3ccccc3c2n1	-1	86	0	33	3.6*	27
COCCNc1nc2nonc2nc1N(C)Cc1cccc2cnccc12	48*	96	1	3	0.94	-4
O=C(Nc1ccccc1F)N1CCC(NC(=O)C23CC4CC(CC(C4)C2)C3)CC1	x	x	x	0	x	x
O=C(N/N=C\c1ccc(Oc2ccccc2)cc1)c1csnn1	-31	137*	0	12	7.5*	5
COCCn1c(C)cc(C(=O)COC(=O)c2ccc3c(c2)NC(=O)CS3)c1C	-6	123	0	-4	0.91	-1
Cc1nnc(NC(=O)c2ccc3c(c2)OCO3)s1	-44	123	0	39	2.4	45
SMILES	Mdm2 ligase inh	STAT1 activator	PERK inhibitor	AHR activator	NF-kB neuron act	APP 5'UTR act
CC1=NN(c2ccc(Cl)cc2)C(=O)C1C(c1cccc(O)c1)c1c(C)[nH]n(-c2ccc(Cl)cc2)c1=O (stereo unspecified)	-1	100	1	67*	1	x
O=C1CN(C(=S)NC(=O)c2ccc(-c3ccccc3)cc2)CCN1	8	133*	0	6	1.6	19
CCOc1ccc(CN(C(=O)c2ccccn2)c2ccc(OC)c(Cl)c2)cc1	x	x	x	1	x	x
S=C(NCc1cccnc1)Nc1ccc(Cl)cc1	-11	93	0	0	0.93	-13
Oc1c(CN2CCOCC2)cc(COCc2ccccc2)c2cccnc12	-24	119	0	0	4.2*	-92
Cc1ccccc1Cn1cc(NC(=O)CCCn2nc([N+](=O)[O-])cc2C)cn1	8	98	-1	2	1.1	-27
NS(=O)(=O)c1ccc(NC(=S)N2CCC(Cc3ccccc3)CC2)cc1	x	x	x	0	x	x
NC(=O)C1CCN(C(=O)C2CC(=O)N(c3ccc(F)cc3)C2)CC1 (stereo unspecified)	x	x	x	-1	x	x
COc1ccc(C2NN=C(c3ccc(C)cc3)S2)cc1 (stereo unspecified)	x	x	x	0	x	x
Cc1csc(NC(=O)c2ccc3c(=O)n4c(nc3c2)CCCCC4)n1	-9	121	0	20	1.9	148*

High-throughput results as filed in PubChem.
